What was measured:
[1] = Intrinsic clearance in human gut microsomes in presence of UGT; assay type: ADME, Microsome
Outline: (§1)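 UGT pathway: human gut or liver microsomes at 0.5 mg protein/mL with 2 mM UDPGA, alamethicin and 1 mM MgCl2, pH 7.1. Compound depletion measured by LC–MS/MS in duplicate time-course incubations; intrinsic clearance expressed per mg protein.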

[2] = Intrinsic clearance in human liver microsomes in presence of UGT; assay type: ADME, Microsome; outline: as §1
[3] = Intrinsic clearance in human gut microsomes in presence of NADPH; assay type: ADME, Microsome
Outline: (§2)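 Pooled human microsomes (gut or liver) at 0.5 mg protein/mL with 1 mM NADPH, pH 7.4 (P450 pathway). Compound loss followed by LC–MS/MS in duplicate time-course incubations; intrinsic clearance given per mg protein.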

Cannabinoid receptor 1 [4] = molecular target: T1, Cannabinoid receptor 1 (Homo sapiens, UniProt P21554); test: Antagonist activity against human CB1 receptor; assay type: functional
T1 sequence (P21554 whole entry): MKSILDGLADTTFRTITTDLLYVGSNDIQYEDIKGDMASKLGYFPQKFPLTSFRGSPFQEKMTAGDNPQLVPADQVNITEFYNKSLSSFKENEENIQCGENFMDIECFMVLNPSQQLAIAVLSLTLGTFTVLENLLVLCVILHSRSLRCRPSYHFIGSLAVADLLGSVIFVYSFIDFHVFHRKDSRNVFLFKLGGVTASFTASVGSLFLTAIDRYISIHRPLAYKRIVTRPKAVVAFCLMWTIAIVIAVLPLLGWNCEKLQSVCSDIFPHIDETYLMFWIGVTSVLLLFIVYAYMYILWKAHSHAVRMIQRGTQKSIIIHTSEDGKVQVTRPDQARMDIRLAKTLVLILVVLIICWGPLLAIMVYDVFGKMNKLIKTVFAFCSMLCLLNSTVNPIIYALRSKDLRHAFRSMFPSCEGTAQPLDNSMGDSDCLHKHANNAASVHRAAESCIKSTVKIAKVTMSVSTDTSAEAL

[5] = Intrinsic clearance in human liver microsomes in presence of NADPH; assay type: ADME, Microsome; outline: as §2
Mus musculus = test: Inhibition of WIN55212-2-induced hypothermia in po dosed mouse assessed as change in rectal temperature administered 15 mins before WIN55212-2 challenge measured after 75 mins; assay type: functional; details: read-out: ID50 (the source's name)
Outline: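 Antagonist or vehicle (5% mulgofen in saline, 10 mL/kg) given orally 75 min before rectal temperature reading. WIN 55,212-2 mesylate (10 mL/kg) given sc 60 min before the reading, at its time of maximal hypothermia. Metal probe with vaseline inserted about 1.5 cm; highest temperature stable for 10 s recorded. ID50 reported with confidence interval.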

Cannabinoid receptor 1 [6] = molecular target: T1, Cannabinoid receptor 1; test: biochemical; assay type: cell-based, CHO
Cannabinoid receptor 2 = Cannabinoid receptor 2 (Homo sapiens, UniProt P34972); test: Displacement of [3H]CP55940 from human recombinant CB2 receptor expressed in Sf9 cells
Chain of Cannabinoid receptor 2 (P34972 whole entry): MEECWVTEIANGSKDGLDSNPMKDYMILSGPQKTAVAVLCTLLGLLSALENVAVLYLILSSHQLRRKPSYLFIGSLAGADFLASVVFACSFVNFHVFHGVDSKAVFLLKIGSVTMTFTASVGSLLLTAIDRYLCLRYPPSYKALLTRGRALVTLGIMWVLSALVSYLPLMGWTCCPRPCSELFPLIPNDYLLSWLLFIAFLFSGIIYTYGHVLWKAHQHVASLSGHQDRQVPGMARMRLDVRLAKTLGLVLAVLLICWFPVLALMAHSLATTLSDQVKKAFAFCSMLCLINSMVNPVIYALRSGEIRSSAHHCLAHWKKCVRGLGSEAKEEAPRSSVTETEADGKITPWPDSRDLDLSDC
Outline: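 Competition binding against [3H]CP55,940 on membranes from Sf9 cells expressing recombinant human CB2 receptor; run at least in duplicate.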

Row | SMILES | microsomal CLint [1] | microsomal CLint [2] | microsomal CLint [3] | IC50 (Cannabinoid receptor 1 [4]) | microsomal CLint [5] | ED50 (Mus musculus) | Ki (Cannabinoid receptor 1 [6]) | Ki (Cannabinoid receptor 2)
1 | COc1ccc(Br)cc1Cn1c(C(=O)NCCCO)cc2cc(C#N)ccc21 | < 6 µL/min/mg | < 6 µL/min/mg | < 6 µL/min/mg | 9.33 nM | 41 µL/min/mg | – | – | –
2 | COc1ccc(C(F)(F)F)cc1Cn1c(C(=O)NCCC2(O)CCC2)cc2cc(C#N)ccc21 | < 6 µL/min/mg | < 6 µL/min/mg | < 6 µL/min/mg | 1.48 nM | 88 µL/min/mg | – | – | –
3 | Cc1ccc(F)cc1Cn1c(C(=O)NCC2(CO)CCC2)cc2cc(C#N)ccc21 | 175 µL/min/mg | 49 µL/min/mg | < 6 µL/min/mg | 4.9 nM | 190 µL/min/mg | – | – | –
4 | COc1ccc(C(F)(F)F)cc1Cn1c(C(=O)NCC(C)(C)O)cc2cc(C#N)ccc21 | < 6 µL/min/mg | < 6 µL/min/mg | < 6 µL/min/mg | 11.5 nM | 7 µL/min/mg | > 10 µmol/kg | 7.59 nM | –
5 | CC(O)C1(CNC(=O)c2cc3cc(C#N)ccc3n2Cc2cccc(OC(F)(F)F)c2)CCCC1 (stereo not given) | < 6 µL/min/mg | 9 µL/min/mg | 99 µL/min/mg | 5.13 nM | 505 µL/min/mg | – | – | –
6 | Cc1ccc(C(F)(F)F)cc1Cn1c(C(=O)NCC(C)(C)CO)cc2cc(C#N)ccc21 | 102 µL/min/mg | 16 µL/min/mg | < 6 µL/min/mg | 0.513 nM | 180 µL/min/mg | – | – | –
7 | COc1ccc(C(F)(F)F)cc1Cn1c(C(=O)NCC2(CO)CC2)cc2cc(C#N)ccc21 | 49 µL/min/mg | 7 µL/min/mg | < 6 µL/min/mg | 1.32 nM | 155 µL/min/mg | – | – | –
8 | Cc1ccc(Cl)cc1Cn1c(C(=O)NCC(C)(C)CO)cc2cc(C#N)ccc21 | 124 µL/min/mg | 23 µL/min/mg | < 6 µL/min/mg | 0.575 nM | 119 µL/min/mg | – | – | –
9 | CCOc1ccc(OC(F)(F)F)cc1Cn1c(C(=O)NCC(C)(C)CO)cc2cc(C#N)ccc21 | 103 µL/min/mg | 20 µL/min/mg | < 6 µL/min/mg | 8.32 nM | 103 µL/min/mg | – | – | –
10 | COc1ccc(Br)cc1Cn1c(C(=O)NCC(C)(C)CO)cc2cc(C#N)ccc21 | 94 µL/min/mg | 23 µL/min/mg | < 6 µL/min/mg | 0.776 nM | 104 µL/min/mg | – | – | –
11 | CCCOc1cccc(Cn2c(C(=O)NCC(C)(C)CO)cc3cc(C#N)ccc32)c1 | 45 µL/min/mg | 10 µL/min/mg | 13 µL/min/mg | 1.55 nM | 156 µL/min/mg | – | – | –
12 | CC(O)CCNC(=O)c1cc2cc(C#N)ccc2n1Cc1cccc(OC(F)(F)F)c1 (stereo not given) | < 6 µL/min/mg | < 6 µL/min/mg | < 6 µL/min/mg | 8.91 nM | 113 µL/min/mg | – | – | –
13 | COc1ccc(C(C)(C)C)cc1Cn1c(C(=O)NCC2(CO)CC2)cc2cc(C#N)ccc21 | 26 µL/min/mg | < 6 µL/min/mg | < 6 µL/min/mg | 1.48 nM | 188 µL/min/mg | – | – | –
14 | CC(C)(CO)CNC(=O)c1cc2cc(C#N)ccc2n1Cc1cccc(OC(F)(F)F)c1 | 136 µL/min/mg | 20 µL/min/mg | < 6 µL/min/mg | 1.82 nM | 62 µL/min/mg | 3.42 µmol/kg | 0.794 nM | > 10000 nM

From ChEMBL document CHEMBL1759935, “Pharmacokinetic optimisation of novel indole-2-carboxamide cannabinoid CB1 antagonists” (Bioorg Med Chem Lett, 2011)
